Measurements: ChEMBL document CHEMBL3526048, “In vitro metabolism of rivoglitazone, a novel peroxisome proliferator-activated receptor γ agonist, in rat, monkey, and human liver microsomes and freshly isolated hepatocytes” (Drug Metab Dispos, 2011)

Tests used:
[1] = Drug metabolism in cynomolgus monkey liver microsomes assessed as formation of (2S,3S,4S,5R,6R)-3,4,5-trihydroxy-6-(5-(4-((6-methoxy-1-methyl-1H-benzo[d]imidazol-2-yl)methoxy)benzyl)-2,4-dioxothiazolidin-3-yl)tetrahydro-2H-pyran-2-carboxylic acid at 20 uM after 4 hrs by radio-HPLC/LC-MS/MS analysis in presence of UDPGA and UDPGA/SAM; assay type: ADME, Macaca fascicularis
Liver microsome = experiment: Drug metabolism in Sprague-Dawley rat liver microsomes assessed as formation of 2-amino-3-((1-carboxy-2-(4-((6-methoxy-1-methyl-1H-benzo[d]imidazol-2-yl)methoxy)phenyl)ethyl)disulfanyl)propanoic acid at 20 uM by radio-HPLC/LC-MS/MS analysis; assay type: ADME
[2] = target: T1, UDP-glucuronosyltransferase 1A1 (Homo sapiens, UniProt P22309); experiment: Activity of human UGT1A1 expressed in microsomes isolated from baculovirus infected insect cell assessed as enzyme-mediated 2-mercapto-3-(4-((6-methoxy-1-methyl-1H-benzo[d]imidazol-2-yl)methoxy)phenyl)propanoic acid formation at 20 uM after 4 hrs by radio-HPLC/LC-MS/MS analysis in presence of UDPGA; assay type: ADME
T1 sequence (P22309 whole entry): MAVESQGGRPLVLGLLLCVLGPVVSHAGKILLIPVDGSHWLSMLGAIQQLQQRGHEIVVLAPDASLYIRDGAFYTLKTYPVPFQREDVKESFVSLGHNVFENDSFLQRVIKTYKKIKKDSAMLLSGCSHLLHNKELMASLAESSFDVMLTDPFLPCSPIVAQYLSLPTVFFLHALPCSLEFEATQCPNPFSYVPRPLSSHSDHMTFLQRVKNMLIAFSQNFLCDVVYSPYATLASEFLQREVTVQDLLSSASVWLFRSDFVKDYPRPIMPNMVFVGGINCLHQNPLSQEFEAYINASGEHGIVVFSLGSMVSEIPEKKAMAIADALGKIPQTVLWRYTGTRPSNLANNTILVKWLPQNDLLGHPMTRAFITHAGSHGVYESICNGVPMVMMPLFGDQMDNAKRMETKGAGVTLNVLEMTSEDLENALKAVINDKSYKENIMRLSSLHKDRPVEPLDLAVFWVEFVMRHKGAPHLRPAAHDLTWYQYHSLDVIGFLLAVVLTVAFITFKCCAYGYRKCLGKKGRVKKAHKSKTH
Procedure, shortened: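 Alamethicin (50 μg/mg protein, 15 min on ice) pretreated expressed human UGT microsomes (1 mg/ml protein) from baculovirus-infected insect cells. Incubation with [¹⁴C]rivoglitazone (20 μM) in 100 mM Tris-HCl (pH 7.5) with 10 mM MgCl₂, started by 5 mM UDPGA, 4 h at 37°C with shaking. UGT insect-cell control supersomes were run alongside. Acetonitrile stop, concentrated supernatant analysed by radio-HPLC, LC-MS and LC-MS/MS.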

Cytochrome P450 3A4 = Cytochrome P450 3A4 (Homo sapiens, UniProt P08684); experiment: Activity of human CYP3A4 expressed in microsomes isolated from baculovirus infected insect cell assessed as enzyme-mediated (2S,3S,4S,5R,6R)-6-((1-carboxy-2-(4-((6-methoxy-1-methyl-1H-benzo[d]imidazol-2-yl)methoxy)phenyl)ethylthio)carbonylamino)-3,4,5-trihydroxytetrahydro-2H-pyran-2-carboxylic acid formation at 20 uM after 2 hrs by radio-HPLC/LC-MS/MS analysis in presence of NADPH-generating system/SAM; assay type: ADME
Cytochrome P450 2D6 = Cytochrome P450 2D6 (Homo sapiens, UniProt P10635); experiment: Activity of human CYP2D6 expressed in microsomes isolated from baculovirus infected insect cell assessed as enzyme-mediated 3-(4-((6-methoxy-1-methyl-1H-benzo[d]imidazol-2-yl)methoxy)phenyl)-2-(methylsulfonyl)propanamide formation at 20 uM after 2 hrs by radio-HPLC/LC-MS/MS analysis in presence of NADPH-generating system/SAM; assay type: ADME
Cytochrome P450 3A5 = Cytochrome P450 3A5 (Homo sapiens, UniProt P20815); experiment: Activity of human CYP3A5 expressed in microsomes isolated from baculovirus infected insect cell assessed as enzyme-mediated 2-mercapto-3-(4-((6-methoxy-1-methyl-1H-benzo[d]imidazol-2-yl)methoxy)phenyl)propanoic acid formation at 20 uM after 2 hrs by radio-HPLC/LC-MS/MS analysis in presence of NADPH-generating system; assay type: ADME
Procedure, shortened: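 cDNA-expressed human CYP3A5 in baculovirus-insect-cell microsomes (1 mg/ml protein) was incubated with [¹⁴C]rivoglitazone (20 μM) in 50 mM potassium phosphate (pH 7.4) or 100 mM Tris-HCl (pH 7.5). NADPH-generating system: 2 mM NADP⁺, 20 mM glucose 6-phosphate, 2 units/ml G6PDH, 10 mM MgCl₂. Incubation ran 2 h at 37°C with shaking; insect-cell control supersomes served as control. Acetonitrile stop, supernatant concentrated, then radio-HPLC, LC-MS and LC-MS/MS.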

[3] = target: T2, UDP-glucuronosyltransferase 1A8 (Homo sapiens, UniProt Q9HAW9); experiment: Activity of human UGT1A8 expressed in microsomes isolated from baculovirus infected insect cell assessed as enzyme-mediated (2S,3S,4S,5R,6R)-6-((1-carboxy-2-(4-((6-methoxy-1-methyl-1H-benzo[d]imidazol-2-yl)methoxy)phenyl)ethylthio)carbonylamino)-3,4,5-trihydroxytetrahydro-2H-pyran-2-carboxylic acid formation at 20 uM after 4 hrs by radio-HPLC/LC-MS/MS analysis in presence of UDPGA; assay type: ADME
T2 sequence (Q9HAW9 whole entry): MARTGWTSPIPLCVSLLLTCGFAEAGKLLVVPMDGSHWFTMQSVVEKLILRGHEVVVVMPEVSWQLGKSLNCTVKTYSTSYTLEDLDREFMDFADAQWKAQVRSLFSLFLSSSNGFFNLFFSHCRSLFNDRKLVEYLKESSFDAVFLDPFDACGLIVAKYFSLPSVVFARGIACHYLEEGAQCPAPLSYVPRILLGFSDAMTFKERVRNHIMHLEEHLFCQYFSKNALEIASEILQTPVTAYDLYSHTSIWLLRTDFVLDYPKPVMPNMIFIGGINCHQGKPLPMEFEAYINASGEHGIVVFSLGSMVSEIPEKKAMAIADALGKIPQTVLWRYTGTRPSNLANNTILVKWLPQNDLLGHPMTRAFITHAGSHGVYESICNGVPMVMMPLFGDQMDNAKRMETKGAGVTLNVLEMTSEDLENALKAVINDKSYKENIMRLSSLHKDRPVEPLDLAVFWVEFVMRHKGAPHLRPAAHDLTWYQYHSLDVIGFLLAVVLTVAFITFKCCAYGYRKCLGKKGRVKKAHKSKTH

Cytochrome P450 2C19 = Cytochrome P450 2C19 (Homo sapiens, UniProt P33261); experiment: Activity of human CYP2C19 expressed in microsomes isolated from baculovirus infected insect cell assessed as enzyme-mediated 5-(4-((6-hydroxy-1-methyl-1H-benzo[d]imidazol-2-yl)methoxy)benzyl)thiazolidine-2,4-dione formation at 20 uM after 2 hrs by radio-HPLC/LC-MS/MS analysis in presence of NADPH-generating system and NADPH-generating system/SAM; assay type: ADME
Procedure, shortened: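 Baculovirus/insect-cell microsomes expressing single human CYPs, 1 mg/ml protein, with 50 mM potassium phosphate (pH 7.4) or 100 mM Tris-HCl (pH 7.5). NADPH-generating system: 2 mM NADP⁺, 20 mM glucose 6-phosphate, 2 units/ml G6PDH, 10 mM MgCl₂. [¹⁴C]rivoglitazone at 20 μM, 2 h at 37°C with shaking. Control used insect-cell control supersomes. Stopped with acetonitrile; supernatant concentrated under nitrogen; metabolites analysed by radio-HPLC, LC-MS and LC-MS/MS.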

Cytochrome P450 2C9 = Cytochrome P450 2C9 (Homo sapiens, UniProt P11712); experiment: Activity of human CYP2C9 expressed in microsomes isolated from baculovirus infected insect cell assessed as enzyme-mediated 2-mercapto-3-(4-((6-methoxy-1-methyl-1H-benzo[d]imidazol-2-yl)methoxy)phenyl)propanamide formation at 20 uM after 2 hrs by radio-HPLC/LC-MS/MS analysis in presence of NADPH-generating system and NADPH-generating system/SAM; assay type: ADME
Chain of Cytochrome P450 2C9 (P11712 whole entry): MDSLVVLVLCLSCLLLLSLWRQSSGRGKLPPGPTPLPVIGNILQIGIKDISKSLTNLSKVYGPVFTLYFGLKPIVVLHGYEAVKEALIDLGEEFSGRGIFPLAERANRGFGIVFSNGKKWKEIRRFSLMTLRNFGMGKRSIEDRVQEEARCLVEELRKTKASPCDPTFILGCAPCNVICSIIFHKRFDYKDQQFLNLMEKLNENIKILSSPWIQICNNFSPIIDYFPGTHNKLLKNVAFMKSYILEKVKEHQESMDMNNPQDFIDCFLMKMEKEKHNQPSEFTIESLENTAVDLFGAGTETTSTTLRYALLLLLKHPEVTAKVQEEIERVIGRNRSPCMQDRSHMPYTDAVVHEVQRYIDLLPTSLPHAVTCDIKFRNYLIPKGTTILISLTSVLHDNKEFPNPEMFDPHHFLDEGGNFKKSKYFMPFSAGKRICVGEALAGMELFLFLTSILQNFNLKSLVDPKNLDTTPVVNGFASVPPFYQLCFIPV

Chain of Cytochrome P450 3A4 (P08684 whole entry): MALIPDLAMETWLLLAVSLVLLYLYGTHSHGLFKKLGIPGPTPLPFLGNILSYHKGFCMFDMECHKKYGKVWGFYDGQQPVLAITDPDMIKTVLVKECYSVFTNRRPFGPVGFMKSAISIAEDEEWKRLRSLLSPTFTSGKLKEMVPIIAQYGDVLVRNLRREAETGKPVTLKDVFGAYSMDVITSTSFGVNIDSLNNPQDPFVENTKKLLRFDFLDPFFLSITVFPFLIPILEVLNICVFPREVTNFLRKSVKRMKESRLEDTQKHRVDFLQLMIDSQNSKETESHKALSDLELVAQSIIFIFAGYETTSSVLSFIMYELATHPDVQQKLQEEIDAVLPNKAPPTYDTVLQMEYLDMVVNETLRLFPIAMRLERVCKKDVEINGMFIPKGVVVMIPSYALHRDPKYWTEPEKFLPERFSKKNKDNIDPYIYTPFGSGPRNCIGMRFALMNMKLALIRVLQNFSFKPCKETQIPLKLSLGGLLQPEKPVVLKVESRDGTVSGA
Chain of Cytochrome P450 2D6 (P10635 whole entry): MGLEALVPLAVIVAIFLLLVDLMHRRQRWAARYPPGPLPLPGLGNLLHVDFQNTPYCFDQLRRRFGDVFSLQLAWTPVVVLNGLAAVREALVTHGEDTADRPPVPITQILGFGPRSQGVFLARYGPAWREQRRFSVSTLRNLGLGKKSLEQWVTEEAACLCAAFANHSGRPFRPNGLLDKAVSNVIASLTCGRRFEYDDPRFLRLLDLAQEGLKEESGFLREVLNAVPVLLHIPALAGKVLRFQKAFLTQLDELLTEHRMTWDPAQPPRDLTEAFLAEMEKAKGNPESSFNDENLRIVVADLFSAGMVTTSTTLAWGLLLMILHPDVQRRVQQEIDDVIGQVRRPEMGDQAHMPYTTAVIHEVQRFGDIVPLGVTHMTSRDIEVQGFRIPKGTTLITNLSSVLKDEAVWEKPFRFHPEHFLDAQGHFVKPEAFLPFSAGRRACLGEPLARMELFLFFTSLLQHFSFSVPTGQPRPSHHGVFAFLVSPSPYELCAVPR
Chain of Cytochrome P450 2C19 (P33261 whole entry): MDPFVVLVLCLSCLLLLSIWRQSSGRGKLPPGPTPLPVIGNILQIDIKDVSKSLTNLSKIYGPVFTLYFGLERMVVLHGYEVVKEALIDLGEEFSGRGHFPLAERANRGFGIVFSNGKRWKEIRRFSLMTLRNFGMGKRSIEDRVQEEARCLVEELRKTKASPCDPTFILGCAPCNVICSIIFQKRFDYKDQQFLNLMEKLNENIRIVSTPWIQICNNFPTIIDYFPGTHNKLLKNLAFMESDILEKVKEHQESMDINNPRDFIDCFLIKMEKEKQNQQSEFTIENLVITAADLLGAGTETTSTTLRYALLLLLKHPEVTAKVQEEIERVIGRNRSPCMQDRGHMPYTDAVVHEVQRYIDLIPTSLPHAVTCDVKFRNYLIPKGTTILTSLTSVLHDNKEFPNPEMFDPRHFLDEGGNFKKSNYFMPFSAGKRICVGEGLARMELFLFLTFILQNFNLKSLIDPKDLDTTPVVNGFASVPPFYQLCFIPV
Chain of Cytochrome P450 3A5 (P20815 whole entry): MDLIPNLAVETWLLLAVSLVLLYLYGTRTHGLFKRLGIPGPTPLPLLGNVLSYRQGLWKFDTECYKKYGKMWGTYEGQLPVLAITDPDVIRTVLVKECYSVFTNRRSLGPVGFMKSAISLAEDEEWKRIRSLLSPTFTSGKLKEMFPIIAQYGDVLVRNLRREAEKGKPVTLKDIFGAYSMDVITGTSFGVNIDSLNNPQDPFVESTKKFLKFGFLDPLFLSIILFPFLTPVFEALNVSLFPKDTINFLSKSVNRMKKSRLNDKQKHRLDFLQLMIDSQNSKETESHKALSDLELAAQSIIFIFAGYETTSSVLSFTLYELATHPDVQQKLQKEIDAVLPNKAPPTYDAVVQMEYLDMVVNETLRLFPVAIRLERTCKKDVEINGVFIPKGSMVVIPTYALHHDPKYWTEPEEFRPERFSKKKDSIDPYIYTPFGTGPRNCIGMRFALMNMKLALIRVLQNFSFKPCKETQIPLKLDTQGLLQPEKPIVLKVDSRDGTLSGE

In the case of `COc1ccc2nc(COc3ccc(C[14CH]4SC(=O)NC4=O)cc3)n(C)c2c1.Cl` (racemic), the Drug metabolism [1] is reported as “metabolite_detected”, the Drug metabolism (Liver microsome) is reported as “metabolite_not_detected” and the Drug metabolism [2] is reported as “metabolite_not_detected”. The Drug metabolism (Cytochrome P450 3A4) was “metabolite_not_detected”, the Drug metabolism (Cytochrome P450 2D6) was “metabolite_not_detected” and the Drug metabolism (Cytochrome P450 3A5) was “metabolite_detected”. The Drug metabolism [3] was “metabolite_not_detected”, the Drug metabolism (Cytochrome P450 2C19) was “metabolite_detected” and the Drug metabolism (Cytochrome P450 2C9) was “metabolite_detected”.
